# Source: PubChem
# Hits are enriched below; roughly 4.3% of the tested compounds scored in any of these assays.
# Rtt109 HAT inh = inhibitors of C. albicans Rtt109/Vps75 HAT, primary screen, biochemical, ThioGlo CoA-SH fluorescence, plate reader. inhibition, % at 34.9 µM. AID 540336, 2011. 0.16% of 330,000 active. purified Rtt109/Vps75, 4 h. Histone acetyltransferase RTT109 (Candida albicans (strain SC5314 / ATCC MYA-2876)), …;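 active means inhibition of at least 50% in every replicate; inconclusive means best replicate reaches 50% inhibition but some replicates fall short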
# Target sequence (Q5AAJ8 whole entry, looked up): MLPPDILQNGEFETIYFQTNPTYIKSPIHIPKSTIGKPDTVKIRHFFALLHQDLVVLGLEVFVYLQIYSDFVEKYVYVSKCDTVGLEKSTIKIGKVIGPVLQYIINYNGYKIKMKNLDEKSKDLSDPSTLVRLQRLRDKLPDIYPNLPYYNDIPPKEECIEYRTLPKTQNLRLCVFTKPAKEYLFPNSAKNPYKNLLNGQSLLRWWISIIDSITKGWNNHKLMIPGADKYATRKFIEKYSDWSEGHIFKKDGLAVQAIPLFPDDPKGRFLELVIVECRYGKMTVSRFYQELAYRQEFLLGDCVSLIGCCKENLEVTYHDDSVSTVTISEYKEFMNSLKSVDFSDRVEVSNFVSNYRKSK
# ALR inh = inhibitors of human ALR sulfhydryl oxidase, primary screen, biochemical, H2O2 detection, HRP-luminol luminescence, single point; FAD-linked sulfhydryl oxidase ALR (Homo sapiens), P55789; purified ALR, DTT oxidation; inhibition, % (no concentration beside the values); 3.8% of 290,000 active; AID 485317, 2010;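 active means mean replicate inhibition above about 79%, with every replicate also reaching it, limit read from the data; inconclusive means only one of the two criteria met; inactive means mean below limit and not every replicate reaching it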
# Target sequence (P55789 whole entry, looked up): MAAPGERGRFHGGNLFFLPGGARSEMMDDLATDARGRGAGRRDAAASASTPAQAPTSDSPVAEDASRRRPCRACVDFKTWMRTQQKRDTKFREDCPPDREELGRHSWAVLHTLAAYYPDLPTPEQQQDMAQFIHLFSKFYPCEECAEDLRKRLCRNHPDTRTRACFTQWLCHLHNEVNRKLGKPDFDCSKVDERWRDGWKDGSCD
# DYRK1A inh = rat Dyrk1A kinase inhibitors, primary screen, biochemical, single point, plate reader | Dual specificity tyrosine-phosphorylation-regulated kinase 1A (Rattus norvegicus), Q63470 | ADP-Glo luminescence, NFATc1 peptide | inhibition, % at 12.5 µM | 0.43% of 310,000 active; in the data active means inhibition above about 50%;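 further: plate controls were vehicle with enzyme for no effect and no enzyme for full effect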
# CAL PDZ FP-1 = untagged CAL PDZ binding inhibitors, primary screen, biochemical, fluorescence polarization, HTS | Golgi-associated PDZ and coiled-coil motif-containing protein (Homo sapiens), Q9HD26 | purified CAL PDZ, TMR-peptide fluorescence polarization, 1 h | inhibition, % at 24.9 µM | 0.92% of 300,000 active;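 active means mean inhibition of at least 30% with at least half of replicates also reaching 30%; inconclusive means no clear call, values can overlap the other calls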;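 further: 0% = DMSO neutral control and 100% = excess unlabeled competitor peptide PRC23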
# CAL PDZ FP-2 = CAL PDZ peptide-binding inhibitors, primary screen, biochemical, fluorescence polarization, Cer-tagged CAL PDZ, HTS; inhibition, % at 20 µM; AID 504414, 2011; 0.02% of 330,000 active; purified CAL PDZ, TMR-peptide fluorescence polarization, 1 h;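 active means highest replicate inhibition of at least 40%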;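 further: plate controls were DMSO neutral control wells for no effect and unlabeled competitor peptide control wells for full effect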
#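 System: tagged CAL PDZ domain. Schedule: 1 h room-temperature incubation prior to read. Signal: fluorescence polarization (mP). Measure: percent inhibition from loss of millipolarization.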
# * marks the source's active call; other numbers are inactive results; ? = inconclusive; / = no result shown; + = active, no number.
SMILES,Rtt109 HAT inh,ALR inh,DYRK1A inh,CAL PDZ FP-1,CAL PDZ FP-2
COc1ccccc1NC(=O)c1cc(=O)[nH]c2ccccc12,0,99*,1,4,-2
CCOc1ccccc1NC(=O)CN1C(=O)CSC(C)C1=O (stereo not drawn),-3,/,/,-2,-1
CC1(C)CC(=O)C2=C(C1)NC(=O)NC2c1ccc([N+](=O)[O-])cc1 (stereo not drawn),3,/,1,/,0
Cc1ccc2oc(-c3cccc(NC(=O)/C=C/c4cccc([N+](=O)[O-])c4)c3C)nc2c1,5,-1,-2,-1,1
CC(C)(O)/C=C/C[C@](C)(O)C1CC[C@]2(C)C1[C@H](O[C@H]1O[C@@H](CO)[C@H](O)[C@@H](O)[C@@H]1O)CC1[C@@]3(C)CC[C@H](O)C(C)(C)C3[C@@H](O)C[C@]12C (stereo partly drawn),1,-2,-2,0,0
COc1ccccc1NS(=O)(=O)c1ccc(C(=O)N2CCN(c3ccccc3)CC2)cc1,8,/,-2,3,0
CCOC(=O)c1c(CSc2ccccc2)oc2cc(Br)c(O)c(CN(C)C)c12,0,82*,-5,-3,-2
C#CCN1[C@@H]2CCN(C2)c2cc(Br)ccc2S1(=O)=O,-17,/,6,51*,0
COc1ccc(S(=O)(=O)N/N=C(/C)c2ccncc2)cc1,7,-3,4,1,1
O=C(Cc1cccc(NC(=O)C2CCN(C(=O)c3ccccc3)CC2)c1)Nc1cccc(C(=O)N2CCCCC2)c1,0,/,/,0,0
CCOC(=S)SCc1cn2ccc(C)cc2n1,10,99*,-1,/,-1
O=C(Nc1ccc(F)cc1)c1ccccc1F,/,4,13,-1,-3
COc1ccc(Oc2ccc(/C=C/C(=O)c3ccc(O)cc3)cc2[N+](=O)[O-])cc1,0,96*,1,61*,0
N/C(=N\OC(=O)c1cccs1)c1cccc(Br)c1,10,1,2,-2,-4
c1coc(CSSCc2ccco2)c1,5,98*,-5,-4,0
NC(N)=Nc1nc2ccc([N+](=O)[O-])cc2[nH]1,7,-6,31,-1,2
CC(C)(Oc1ccc(Cl)cc1)C(=O)NCc1ccc(S(N)(=O)=O)cc1,-7,-2,-1,77*,0
Cc1[nH]c2ccccc2c1/C=C(\C#N)S(=O)(=O)c1ccccc1,-1,97*,-1,/,-2
COc1ccc(-c2cn(-c3ccccc3)nc2CO)cc1,2,97*,-1,-2,-2
COc1ccc(NS(=O)(=O)c2c(C)cc(C)cc2C)cc1,12,-10,2,-3,0
COC(=O)c1ccc(-n2c(C)cc(C(=O)CSc3ccc(NC(C)=O)cc3)c2C)cc1,1,91*,-1,-4,-1
CC(OC(=O)Cc1n[nH]c(=O)c2ccccc12)C(=O)Nc1ccc(F)cc1Cl (stereo not drawn),0,-10,-4,3,1
CCOc1ccc2[nH]c3c(NCC(C)C)ncnc3c2c1,/,?,-2,81*,-1
COc1ccc(C(=O)COC(=O)CNC(=O)c2ccccc2)cc1F,-22,-14,/,-3,0
CCCN(CCC)CCCNS(=O)(=O)c1ccc2c(c1)oc(=O)n2C,4,-2,-4,-4,-5
SMILES,Rtt109 HAT inh,ALR inh,DYRK1A inh,CAL PDZ FP-1,CAL PDZ FP-2
CCOc1cccc(C(=O)Nc2ccccc2C(=O)N2CCN(C)CC2)c1,9,1,4,-1,-2
CC(CN(C)C)CN1c2ccccc2Sc2ccccc21 (stereo not drawn),5,99*,8,-4,0
COc1ccc([N+](=O)[O-])cc1NC(=O)CSc1ccc2ccccc2c1,/,99*,5,-5,-1
O=C(Nc1ncnc2sc3c(c12)CCCC3)c1ccncc1,1,-13,-2,-4,-2
COc1ccccc1NC(=O)C(C)OC(=O)/C=C/c1ccc2ccccc2n1 (stereo not drawn),-22,94*,3,-1,-3
Cn1c(=NC(=O)COc2ccccc2)sc2ccccc21,-8,-11,9,-8,-1
Nc1ccc(-n2cc(-c3ccccc3)[nH]c2=S)cc1,1,91*,1,1,-1
COc1ccccc1CNC(=O)CN(Cc1ccc(Cl)cc1)S(C)(=O)=O,-1,-1,-5,0,1
CC1Cc2ccccc2N1Cc1cccc(S(=O)(=O)N(C)C)c1 (stereo not drawn),2,99*,-3,0,0
O=S(=O)(c1ccc(NC(=S)NCc2ccncc2)cc1)N1CCCCC1,4,-4,/,-1,-1
NNC(=S)Nc1ccc(S(=O)(=O)N2CCOCC2)cc1,5,98*,-3,-5,0
O=C(CCCSc1nc2ccccc2s1)Nc1nccs1,-6,/,23,-11,/
COC(=O)c1ccc(-n2cc(-c3ccc(OC)cc3)[nH]c2=S)cc1,-1,88*,0,-1,-2
CC(C)(C)c1ccc(C(=O)NC(=S)Nc2ccc(N3CCOCC3)cc2)cc1,8,18,-2,33*,1
CCCC(=O)Nc1nc2ccc(S(N)(=O)=O)cc2s1,-17,99*,15,/,-1
O=C(OCC(=O)N1CCCc2ccccc21)c1cc(S(=O)(=O)N2CCOCC2)ccc1O,-4,4,2,65*,0
CCCCS(=O)(=O)/C=C\C=C/S(=O)(=O)CCCC,149*,98*,/,-1,0
Cc1cc(C)cc(-n2ncc3c2CCCC3NC(=O)c2cc(C)n(C)n2)c1 (stereo not drawn),9,84*,-1,-3,-1
CCN(CC)c1nc2c(c(=O)[nH]c(=O)n2C)n1CCOc1ccccc1,58*,-9,14,-3,0
CCCC(=O)NNC(=O)CCC(=O)NCc1ccccc1,2,2,-4,-3,/
CC(C)C(NC(=O)c1ccc(C(C)(C)C)cc1)C(=O)Nc1cccc(S(N)(=O)=O)c1 (stereo not drawn),4,-5,/,-3,0
O=C(COC(=O)c1ccc(O)cc1)NCC1CCCO1 (stereo not drawn),3,10,-1,1,-4
COc1ccc(CN2CCN(Cc3ccccc3F)CC2)cc1OC,-6,1,/,-2,0
